Experimental data as given in ChEMBL document CHEMBL1145082 (J Med Chem, 2003).

Columns and labels:
[1] = target: Cyclin-dependent kinase 2/cyclin E (Homo sapiens) (UniProt P24864+P24941+O96020); assay: Inhibition of Cyclin-dependent kinase 2-cyclin E at 10 uM; type: protein-complex assay; parameters: scale not given: the % may be the effect or the level left
How it was run: (§1)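 Outsourced selectivity panel. Each kinase phosphorylated its own peptide or protein substrate in the presence of 10 µM compound and 10 µM ATP, within the linear time range. Activity given as mean percent of control incubations from duplicate determinations.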

[2] = Inhibition of Casein Kinase I; parameters: species or system Rattus norvegicus
How it was run: (§2)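 Reaction started with 30–150 ng kinase, run 1 h at 30 °C. Peptides captured on streptavidin plates and counted. IC50 from 6–10 concentrations; ≥3 experiments in duplicate; ± SEM.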

[3] = target: Tyrosine-protein kinase Fyn (Homo sapiens) (UniProt P06241); assay: Inhibition of human Fyn tyrosine kinase at 10 uM; parameters: scale not given: the % may be the effect or the level left; how it was run: as §1
Tyrosine-protein kinase Fyn (Homo sapiens), sequence (P06241 2-537 limits assumed): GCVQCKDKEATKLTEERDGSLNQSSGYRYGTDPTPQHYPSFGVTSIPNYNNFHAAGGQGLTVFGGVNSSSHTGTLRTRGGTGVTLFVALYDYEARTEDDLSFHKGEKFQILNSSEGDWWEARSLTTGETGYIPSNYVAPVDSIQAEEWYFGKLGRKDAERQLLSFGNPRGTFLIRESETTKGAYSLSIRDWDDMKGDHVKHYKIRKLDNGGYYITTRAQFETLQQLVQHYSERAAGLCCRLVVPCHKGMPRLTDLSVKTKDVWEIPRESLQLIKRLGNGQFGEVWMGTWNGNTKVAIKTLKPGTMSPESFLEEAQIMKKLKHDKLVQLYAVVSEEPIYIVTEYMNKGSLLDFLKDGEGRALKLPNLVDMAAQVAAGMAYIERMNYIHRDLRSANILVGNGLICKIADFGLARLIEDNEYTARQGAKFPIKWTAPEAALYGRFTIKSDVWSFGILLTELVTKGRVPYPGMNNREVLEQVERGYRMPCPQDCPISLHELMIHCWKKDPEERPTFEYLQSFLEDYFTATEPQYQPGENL

Saccharomyces cerevisiae = assay: Inhibition of yeast Casein kinase I at 10 uM; parameters: scale not given: the % may be the effect or the level left
How it was run: (§3)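 Upstate kinase selectivity panel: each kinase phosphorylated its peptide or protein substrate with 10 µM compound present and 10 µM ATP. Reactions were linear with time. Activity is reported as the mean percentage of control incubations, from duplicate determinations.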

[4] = target: Inhibitor of nuclear factor kappa-B kinase subunit alpha (Homo sapiens) (UniProt O15111); assay: Inhibition of I kappa-B kinase alpha (IKK) at 10 uM; parameters: scale not given: the % may be the effect or the level left; how it was run: as §1
Inhibitor of nuclear factor kappa-B kinase subunit alpha (Homo sapiens), sequence (O15111 whole entry): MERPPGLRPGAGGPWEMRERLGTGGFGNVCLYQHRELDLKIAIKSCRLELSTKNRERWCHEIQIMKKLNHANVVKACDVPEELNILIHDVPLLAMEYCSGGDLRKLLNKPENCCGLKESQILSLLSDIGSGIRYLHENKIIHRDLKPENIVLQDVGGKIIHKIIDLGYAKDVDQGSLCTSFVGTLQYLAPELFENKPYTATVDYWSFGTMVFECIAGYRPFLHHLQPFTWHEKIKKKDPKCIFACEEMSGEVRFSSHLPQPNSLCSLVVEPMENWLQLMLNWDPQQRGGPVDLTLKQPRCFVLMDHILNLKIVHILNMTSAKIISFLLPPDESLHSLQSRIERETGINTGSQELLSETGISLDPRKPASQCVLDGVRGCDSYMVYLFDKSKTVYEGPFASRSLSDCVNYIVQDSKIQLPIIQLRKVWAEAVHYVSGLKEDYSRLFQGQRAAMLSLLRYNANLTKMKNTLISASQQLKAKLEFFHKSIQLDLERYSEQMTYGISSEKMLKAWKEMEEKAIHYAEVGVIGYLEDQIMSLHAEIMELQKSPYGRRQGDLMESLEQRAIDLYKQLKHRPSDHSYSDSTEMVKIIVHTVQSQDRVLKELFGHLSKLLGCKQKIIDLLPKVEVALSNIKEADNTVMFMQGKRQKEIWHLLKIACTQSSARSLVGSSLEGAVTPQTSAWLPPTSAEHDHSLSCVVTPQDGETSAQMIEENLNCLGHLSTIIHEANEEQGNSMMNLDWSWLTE

[5] = target: AMP-activated protein kinase, AMPK (Homo sapiens) (UniProt P54646+O43741+P54619+Q9UGJ0+Q9Y478+Q13131+Q9UGI9); assay: Inhibition of rat liver AMP-activated Protein Kinase at 10 uM; parameters: scale not given: the % may be the effect or the level left; settings: target entry is the homologue from another species; how it was run: as §3
[6] = target: Protein kinase C beta type (Homo sapiens, UniProt P05771); assay: Inhibition of Protein kinase C beta 2
Protein kinase C beta type, sequence (P05771 whole entry): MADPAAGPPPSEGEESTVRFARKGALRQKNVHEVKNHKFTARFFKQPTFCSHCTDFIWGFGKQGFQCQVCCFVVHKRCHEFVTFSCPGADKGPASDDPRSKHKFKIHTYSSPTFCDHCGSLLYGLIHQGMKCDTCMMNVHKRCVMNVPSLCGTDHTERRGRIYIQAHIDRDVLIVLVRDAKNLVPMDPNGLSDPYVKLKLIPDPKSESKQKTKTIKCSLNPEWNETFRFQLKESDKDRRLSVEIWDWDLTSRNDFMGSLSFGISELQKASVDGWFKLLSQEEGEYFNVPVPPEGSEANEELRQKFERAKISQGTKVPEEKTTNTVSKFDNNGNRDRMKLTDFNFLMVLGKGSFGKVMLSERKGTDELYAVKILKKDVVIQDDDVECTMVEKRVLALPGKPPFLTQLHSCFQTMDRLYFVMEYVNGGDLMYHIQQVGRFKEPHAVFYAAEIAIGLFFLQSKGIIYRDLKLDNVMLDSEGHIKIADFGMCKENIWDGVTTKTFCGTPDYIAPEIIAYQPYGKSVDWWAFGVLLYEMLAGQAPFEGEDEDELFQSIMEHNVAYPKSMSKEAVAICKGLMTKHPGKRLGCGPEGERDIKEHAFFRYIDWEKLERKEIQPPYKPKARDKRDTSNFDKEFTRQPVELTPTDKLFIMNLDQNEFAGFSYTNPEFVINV
How it was run: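 Recombinant human PKCα, PKCγ or PKCβII (5–10 mU) phosphorylating histone H1 (0.1 mg/mL) with 33P-ATP, total ATP 10 µM. Buffer 50 mM Hepes pH 7.4 with Triton X-100, CaCl2, Mg acetate, phosphatidylserine and diacylglycerol. Run 40 min at room temperature, stopped with phosphoric acid, then P30 filter counting.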

[7] = target: Casein kinase II (Homo sapiens) (UniProt P67870+P68400+P19784); assay: Inhibition of human Casein kinase II at 10 uM; type: protein-complex assay; parameters: scale not given: the % may be the effect or the level left; how it was run: as §1
[8] = target: Mitogen-activated protein kinase 1 (Homo sapiens) (UniProt P28482); assay: Inhibition of human Mitogen-activated protein kinase 1 at 10 uM; parameters: scale not given: the % may be the effect or the level left; how it was run: as §1
[9] = target: Ribosomal protein S6 kinase alpha-3 (Homo sapiens) (UniProt P51812); assay: (§4) Inhibition of Ribosomal S6 kinase 3 at 10 uM; parameters: scale not given: the % may be the effect or the level left; how it was run: as §1
[10] = target: Mitogen-activated protein kinase 8 (Homo sapiens) (UniProt P45983); assay: Inhibition of human c-Jun N-terminal kinase 1-alpha 1 at 10 uM; parameters: scale not given: the % may be the effect or the level left; how it was run: as §3
Mitogen-activated protein kinase 8 (Homo sapiens), sequence (P45983 whole entry): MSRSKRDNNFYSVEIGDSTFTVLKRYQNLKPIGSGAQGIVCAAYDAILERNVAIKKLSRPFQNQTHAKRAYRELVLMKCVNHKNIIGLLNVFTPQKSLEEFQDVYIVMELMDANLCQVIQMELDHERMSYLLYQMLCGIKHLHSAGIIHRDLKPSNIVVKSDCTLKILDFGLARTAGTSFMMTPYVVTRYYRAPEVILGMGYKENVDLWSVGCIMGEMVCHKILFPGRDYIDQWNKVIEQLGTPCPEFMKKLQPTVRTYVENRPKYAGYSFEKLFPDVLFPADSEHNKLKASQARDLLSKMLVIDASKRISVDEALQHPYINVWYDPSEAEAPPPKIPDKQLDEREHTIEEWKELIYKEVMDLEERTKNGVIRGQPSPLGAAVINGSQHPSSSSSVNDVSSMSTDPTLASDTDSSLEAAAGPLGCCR

[11] = target: Serine/threonine-protein kinase N2 (Homo sapiens) (UniProt Q16513); assay: Inhibition of human Protein kinase C related kinase 2 (PRK2) at 10 uM; parameters: scale not given: the % may be the effect or the level left; how it was run: as §1
Serine/threonine-protein kinase N2 (Homo sapiens), sequence (Q16513 whole entry, looked up): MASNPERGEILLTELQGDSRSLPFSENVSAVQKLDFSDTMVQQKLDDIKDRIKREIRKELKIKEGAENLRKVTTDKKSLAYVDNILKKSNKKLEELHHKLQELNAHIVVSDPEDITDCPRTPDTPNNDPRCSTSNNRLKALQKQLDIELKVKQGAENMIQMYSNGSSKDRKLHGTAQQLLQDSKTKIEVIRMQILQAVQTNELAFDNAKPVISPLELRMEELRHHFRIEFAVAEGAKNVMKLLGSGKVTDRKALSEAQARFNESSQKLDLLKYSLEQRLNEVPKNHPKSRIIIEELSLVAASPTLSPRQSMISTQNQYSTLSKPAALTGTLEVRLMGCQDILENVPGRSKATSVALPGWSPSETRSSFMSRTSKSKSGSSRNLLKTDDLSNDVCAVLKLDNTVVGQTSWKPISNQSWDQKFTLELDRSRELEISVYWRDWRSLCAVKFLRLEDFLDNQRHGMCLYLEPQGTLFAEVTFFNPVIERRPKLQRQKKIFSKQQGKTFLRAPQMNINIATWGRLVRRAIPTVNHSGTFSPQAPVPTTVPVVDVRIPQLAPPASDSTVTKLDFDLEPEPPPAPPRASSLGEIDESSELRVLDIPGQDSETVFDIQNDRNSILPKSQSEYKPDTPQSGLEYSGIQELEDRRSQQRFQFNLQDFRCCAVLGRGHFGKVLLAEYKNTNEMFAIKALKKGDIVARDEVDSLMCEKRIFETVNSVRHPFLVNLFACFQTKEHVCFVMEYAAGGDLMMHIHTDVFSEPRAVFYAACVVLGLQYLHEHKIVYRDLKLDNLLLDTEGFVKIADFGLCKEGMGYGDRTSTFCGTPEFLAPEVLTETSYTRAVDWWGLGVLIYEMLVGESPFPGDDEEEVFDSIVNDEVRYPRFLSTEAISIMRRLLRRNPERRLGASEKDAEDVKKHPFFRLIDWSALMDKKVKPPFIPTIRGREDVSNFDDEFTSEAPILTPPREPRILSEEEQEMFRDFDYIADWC

[12] = target: Cyclin-dependent kinase 2 (Homo sapiens, UniProt P24941); assay: Inhibition of Cyclin-dependent kinase 2 (CDK2); how it was run: as §2
[13] = target: MAP kinase-activated protein kinase 2 (Homo sapiens) (UniProt P49137); assay: Inhibition of human MAP kinase-activated protein kinase 2 at 10 uM; parameters: scale not given: the % may be the effect or the level left; how it was run: as §1
MAP kinase-activated protein kinase 2 (Homo sapiens), sequence (P49137 whole entry, looked up): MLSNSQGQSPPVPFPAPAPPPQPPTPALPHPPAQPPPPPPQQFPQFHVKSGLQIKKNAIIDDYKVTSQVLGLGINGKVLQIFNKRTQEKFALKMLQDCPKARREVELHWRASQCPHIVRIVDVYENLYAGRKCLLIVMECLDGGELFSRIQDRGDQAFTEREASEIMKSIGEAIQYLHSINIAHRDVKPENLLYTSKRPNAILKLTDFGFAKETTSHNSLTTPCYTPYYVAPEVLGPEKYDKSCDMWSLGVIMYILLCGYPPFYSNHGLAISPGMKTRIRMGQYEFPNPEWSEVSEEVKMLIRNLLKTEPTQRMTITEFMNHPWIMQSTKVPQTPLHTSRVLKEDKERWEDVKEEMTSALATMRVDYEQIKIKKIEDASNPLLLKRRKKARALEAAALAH

[14] = target: Dual specificity mitogen-activated protein kinase kinase 4 (Mus musculus) (UniProt P47809); assay: Inhibition of mouse Mitogen activated protein kinase kinase 4 at 10 uM; parameters: scale not given: the % may be the effect or the level left; how it was run: as §3
Dual specificity mitogen-activated protein kinase kinase 4 (Mus musculus), sequence (P47809 whole entry): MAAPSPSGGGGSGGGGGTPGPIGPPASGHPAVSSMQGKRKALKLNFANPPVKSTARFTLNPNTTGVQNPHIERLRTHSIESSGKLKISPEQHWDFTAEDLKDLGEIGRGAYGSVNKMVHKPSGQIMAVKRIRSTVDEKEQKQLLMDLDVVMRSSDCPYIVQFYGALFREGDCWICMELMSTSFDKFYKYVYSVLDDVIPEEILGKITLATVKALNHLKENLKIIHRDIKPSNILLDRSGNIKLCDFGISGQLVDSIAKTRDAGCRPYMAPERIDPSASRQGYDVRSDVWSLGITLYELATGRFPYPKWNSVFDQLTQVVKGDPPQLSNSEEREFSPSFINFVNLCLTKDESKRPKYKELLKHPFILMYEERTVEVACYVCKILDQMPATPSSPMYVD

[15] = target: Cyclin-dependent kinase 7/ cyclin H (Homo sapiens) (UniProt P51946+P50613); assay: Inhibition of cyclin-dependent kinase 7-cyclin H at 10 uM; type: protein-complex assay; parameters: scale not given: the % may be the effect or the level left; how it was run: as §1
[16] = target: Protein kinase C theta type (Homo sapiens, UniProt Q04759); assay: Inhibition of Protein kinase C theta
Protein kinase C theta type, sequence (Q04759 whole entry): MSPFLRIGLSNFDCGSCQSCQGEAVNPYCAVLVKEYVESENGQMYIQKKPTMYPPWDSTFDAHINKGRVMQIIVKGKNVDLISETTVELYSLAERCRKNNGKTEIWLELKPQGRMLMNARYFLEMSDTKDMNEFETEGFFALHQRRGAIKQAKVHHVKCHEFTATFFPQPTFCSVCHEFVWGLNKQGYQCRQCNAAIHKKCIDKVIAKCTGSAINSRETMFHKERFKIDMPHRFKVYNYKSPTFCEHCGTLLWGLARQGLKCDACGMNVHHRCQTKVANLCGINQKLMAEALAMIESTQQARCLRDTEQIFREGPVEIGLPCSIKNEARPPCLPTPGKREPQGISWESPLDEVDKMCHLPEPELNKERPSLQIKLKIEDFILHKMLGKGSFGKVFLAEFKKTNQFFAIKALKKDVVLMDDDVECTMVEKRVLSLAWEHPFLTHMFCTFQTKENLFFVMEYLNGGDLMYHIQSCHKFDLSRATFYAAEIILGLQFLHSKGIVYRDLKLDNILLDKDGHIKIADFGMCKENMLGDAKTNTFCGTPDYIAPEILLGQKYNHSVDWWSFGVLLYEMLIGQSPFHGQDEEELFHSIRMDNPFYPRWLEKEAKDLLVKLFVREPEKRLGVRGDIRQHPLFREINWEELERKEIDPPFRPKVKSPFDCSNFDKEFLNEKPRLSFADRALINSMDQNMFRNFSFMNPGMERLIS
How it was run: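 Recombinant human PKCθ (5–10 mU) with histone H1 (0.1 mg/mL) and 33P-ATP, total ATP 10 µM, in 8 mM MOPS pH 7.0, 0.2 mM EDTA, 10 mM Mg acetate. Run 40 min at room temperature, stopped with phosphoric acid, then P30 filter counting. IC50 from 6–10 concentrations; ≥3 experiments in duplicate; ± SEM.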

[17] = Increased glycogen synthase activity in HEK293 cells; type: functional, cell-based; settings: Homo sapiens
How it was run: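 HEK293 cells starved of serum and glucose for 3 h, then exposed to compound or vehicle for 90 min at 37 °C. Cells lysed by three freeze–thaw cycles and lysates clarified. GS activity read as 14C-UDP-glucose incorporation into glycogen, with and without glucose 6-phosphate. EC50 from 6–10 concentrations; ≥3 experiments in duplicate; mean ± SEM.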

[18] = target: Tyrosine-protein kinase SYK (Homo sapiens) (UniProt P43405); assay: Inhibition of Syk protein tyrosine kinase at 10 uM; parameters: scale not given: the % may be the effect or the level left; how it was run: as §1
[19] = target: Mitogen-activated protein kinase 8 (Homo sapiens) (UniProt P45983); assay: Inhibition of human JNK1-alpha-1 at 10 uM; parameters: scale not given: the % may be the effect or the level left; how it was run: as §1
[20] = target: Insulin receptor (Homo sapiens) (UniProt P06213); assay: Inhibition of Insulin receptor at 10 uM; parameters: scale not given: the % may be the effect or the level left; how it was run: as §1
[21] = target: Ribosomal protein S6 kinase alpha-3 (Homo sapiens) (UniProt P51812); assay: as §4; how it was run: as §1
[22] = target: Serine/threonine-protein kinase N2 (Homo sapiens) (UniProt Q16513); assay: Inhibition of human protein kinase C-related protein kinase 2 (PRK2) at 10 uM; parameters: scale not given: the % may be the effect or the level left; how it was run: as §3

Activity [1] | IC50 [2] | Activity [3] | Activity (Saccharomyces cerevisiae) | Activity [4] | Activity [5] | IC50 [6] | Activity [7] | IC50 [12] | Activity [13] | Activity [14] | Activity [15] | IC50 [16] | EC50 [17] | Activity [18] | SMILES | also measured
67% | > 10 µM | 92% | 84% | 100% | 88% | 1.16 µM | 105% | > 10 µM | 97% | 110% | 85% | > 10 µM | 0.06 µM | 67% | O=C1NC(=O)C2=C1c1cn(c3ncccc13)CCOCCOCCOCCn1cc2c2cccnc21 | Activity [8]: 106%; Activity [9]: 21%; Activity [10]: 78%; Activity [11]: 92%
100% | > 10 µM | 95% | 89% | 98% | 99% | > 10 µM | 102% | > 10 µM | 85% | 107% | 86% | > 10 µM | 0.39 µM | 72% | O=C1NC(=O)C2=C1c1cn(c3ncccc13)CCOCCOCCOCCOCCn1cc2c2cccnc21 | Activity [19]: 98%; Activity [20]: 92%; Of control [21]: 63%; Activity [22]: 104%
